Calls of active or inactive are those of the source. No cut-off for these calls is given here.
What was measured:
[1] = tested on: Mus musculus; assay: Anticonvulsant activity in Swiss mouse assessed as protection against seizures at 100 mg/kg, ip dosed 2 hrs before initiation of maximal electroconvulsions by maximal electroshock test; format: functional
Procedure, shortened: (§1)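 Mice were dosed i.p. at a fixed 300 or 100 mg/kg (6 Hz: 100 mg/kg only). Protection was then scored against MES, sc PTZ or 6 Hz seizures at pretreatment times of 0.25, 0.5, 1 and 2 h. Groups were four mice, scored as number protected / number tested. This also gives the time course and time of peak effect.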

[2] = organism: Rattus norvegicus; assay: Inhibition of [3H]BTX binding to sodium channel site 2 in rat cerebral cortex synaptosomes at 100 uM incubated for 60 mins by scintillation counting based radioligand displacement assay; format: subcellular
Procedure, shortened: (§2)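 Synaptoneurosomal preparations from rat cerebral cortex were used. The read-out was inhibition of specific [3H]BTX binding to the voltage-sensitive sodium channel (site 2), expressed as % inhibition of control specific binding. Compounds were tested at 1, 10, 100 and 500 μM. Inhibition above 50% was taken as significant.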

[3] = organism: Mus musculus; assay: Protective index, ratio of neurotoxic TD50 in Swiss mouse by Chimney test to anticonvulsant ED50 in Swiss mouse measured at 0.5 hrs of time to peak effect by maximal electroshock test
Procedure, shortened: (§3)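 Protective index was calculated as TD50 (chimney test, mouse, i.p.) divided by ED50 from the matching MES, sc PTZ or 6 Hz test, both taken at the time of peak effect.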

[4] = tested on: Mus musculus; assay: Anticonvulsant activity in Swiss mouse assessed as protection against seizures at 100 mg/kg, ip dosed 1 hr before pentylenetetrazole challenge by subcutaneous pentylenetetrazole seizure test; format: functional; procedure, shortened: as §1
[5] = organism: Rattus norvegicus; assay: Inhibition of [3H]BTX binding to sodium channel site 2 in rat cerebral cortex synaptosomes at 1 uM incubated for 60 mins by scintillation counting based radioligand displacement assay; format: subcellular; procedure, shortened: as §2
[6] = tested on: Mus musculus; assay: Anticonvulsant activity in ip dosed Swiss mouse assessed as protection against seizures measured at 0.5 hrs of time to peak effect by maximal electroshock test; format: functional
Procedure, shortened: (§4)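 Median effective doses (ED50, mg/kg) were determined i.p. in mice at the time of peak effect in the MES, sc PTZ or 6 Hz tests. Only compounds giving at least 50% protection at 100 mg/kg in that test were taken forward.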

[7] = tested on: Mus musculus; assay: Anticonvulsant activity in ip dosed Swiss mouse assessed as protection against seizures measured at 0.25 hrs of time to peak effect by 6 Hz test by 6 Hz psychomotor seizure test; format: functional; procedure, shortened: as §4
[8] = tested on: Mus musculus; assay: Anticonvulsant activity in Swiss mouse assessed as protection against seizures at 300 mg/kg, ip dosed 1 hr before pentylenetetrazole challenge by subcutaneous pentylenetetrazole seizure test; format: functional; procedure, shortened: as §1
[9] = organism: Rattus norvegicus; assay: Inhibition of [3H]BTX binding to sodium channel site 2 in rat cerebral cortex synaptosomes at 10 uM incubated for 60 mins by scintillation counting based radioligand displacement assay; format: subcellular; procedure, shortened: as §2
[10] = organism: Mus musculus; assay: Protective index, ratio of neurotoxic TD50 in Swiss mouse by Chimney test to anticonvulsant ED50 in Swiss mouse measured at 0.25 hrs of time to peak effect by maximal electroshock test; procedure, shortened: as §3
[11] = tested on: Mus musculus; assay: Anticonvulsant activity in Swiss mouse assessed as protection against seizures at 300 mg/kg, ip dosed 1 hr before initiation of maximal electroconvulsions by maximal electroshock test; format: functional; procedure, shortened: as §1
[12] = tested on: Mus musculus; assay: Anticonvulsant activity in Swiss mouse model of 6 Hz psychomotor seizure mode assessed as protection against seizures at 100 mg/kg, ip dosed 1 hr before 6 Hz electrical stimulation by 6 Hz test; format: functional; procedure, shortened: as §1
[13] = tested on: Mus musculus; assay: Anticonvulsant activity in Swiss mouse model of 6 Hz psychomotor seizure mode assessed as protection against seizures at 100 mg/kg, ip dosed 2 hrs before 6 Hz electrical stimulation by 6 Hz test; format: functional; procedure, shortened: as §1
[14] = Toxicity in ip dosed Swiss mouse assessed as induction of motor performance impairment measured within 60 seconds measured at 0.25 hrs of time to peak effect by Chimney test; format: organism-based; details: in vivo
Procedure, shortened: (§5)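 Neurotoxicity was measured i.p. in mice by the chimney test for motor impairment. It was given as the median neurotoxic dose (TD50, mg/kg) at the time of peak effect.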

[15] = tested on: Mus musculus; assay: Anticonvulsant activity in Swiss mouse model of 6 Hz psychomotor seizure mode assessed as protection against seizures at 100 mg/kg, ip dosed 0.25 hrs before 6 Hz electrical stimulation by 6 Hz test; format: functional; procedure, shortened: as §1
[16] = tested on: Mus musculus; assay: Anticonvulsant activity in ip dosed Swiss mouse assessed as protection against seizures measured at 0.5 hrs of time to peak effect by subcutaneous pentylenetetrazole seizure test; format: functional; procedure, shortened: as §4
[17] = tested on: Mus musculus; assay: Anticonvulsant activity in ip dosed Swiss mouse assessed as protection against seizures measured at 0.25 hrs of time to peak effect by maximal electroshock test; format: functional; procedure, shortened: as §4
[18] = tested on: Mus musculus; assay: Anticonvulsant activity in Swiss mouse assessed as protection against seizures at 100 mg/kg, ip dosed 0.5 hrs before initiation of maximal electroconvulsions by maximal electroshock test; format: functional; procedure, shortened: as §1
[19] = tested on: Mus musculus; assay: Anticonvulsant activity in Swiss mouse assessed as protection against seizures at 300 mg/kg, ip dosed 2 hrs before pentylenetetrazole challenge by subcutaneous pentylenetetrazole seizure test; format: functional; procedure, shortened: as §1
[20] = organism: Mus musculus; assay: Protective index, ratio of neurotoxic TD50 in Swiss mouse by Chimney test to anticonvulsant ED50 in Swiss mouse measured at 0.5 hrs of time to peak effect by 6 Hz test by 6 Hz psychomotor seizure test; format: functional; procedure, shortened: as §3
[21] = tested on: Mus musculus; assay: Anticonvulsant activity in ip dosed Swiss mouse assessed as protection against seizures measured at 0.25 hrs of time to peak effect by subcutaneous pentylenetetrazole seizure test; format: functional; procedure, shortened: as §4
[22] = tested on: Mus musculus; assay: Anticonvulsant activity in Swiss mouse assessed as protection against seizures at 100 mg/kg, ip dosed 0.25 hrs before initiation of maximal electroconvulsions by maximal electroshock test; format: functional; procedure, shortened: as §1
[23] = Toxicity in ip dosed Swiss mouse assessed as induction of motor performance impairment measured within 60 seconds measured at 0.5 hrs of time to peak effect by Chimney test; format: organism-based; details: in vivo; procedure, shortened: as §5
[24] = tested on: Mus musculus; assay: Anticonvulsant activity in Swiss mouse assessed as protection against seizures at 300 mg/kg, ip dosed 0.25 hrs before pentylenetetrazole challenge by subcutaneous pentylenetetrazole seizure test; format: functional; procedure, shortened: as §1
[25] = tested on: Mus musculus; assay: Anticonvulsant activity in ip dosed Swiss mouse assessed as protection against seizures measured at 0.5 hrs of time to peak effect by 6 Hz test by 6 Hz psychomotor seizure test; format: functional; procedure, shortened: as §4
[26] = tested on: Mus musculus; assay: Anticonvulsant activity in Swiss mouse assessed as protection against seizures at 300 mg/kg, ip dosed 2 hrs before initiation of maximal electroconvulsions by maximal electroshock test; format: functional; procedure, shortened: as §1
[27] = tested on: Mus musculus; assay: Anticonvulsant activity in Swiss mouse assessed as protection against seizures at 300 mg/kg, ip dosed 0.5 hrs before pentylenetetrazole challenge by subcutaneous pentylenetetrazole seizure test; format: functional; procedure, shortened: as §1
[28] = tested on: Mus musculus; assay: Anticonvulsant activity in Swiss mouse assessed as protection against seizures at 300 mg/kg, ip dosed 0.5 hrs before initiation of maximal electroconvulsions by maximal electroshock test; format: functional; procedure, shortened: as §1
[29] = organism: Mus musculus; assay: Protective index, ratio of neurotoxic TD50 in Swiss mouse by Chimney test to anticonvulsant ED50 in Swiss mouse measured at 0.25 hrs of time to peak effect by 6 Hz test by 6 Hz psychomotor seizure test; format: functional; procedure, shortened: as §3
[30] = tested on: Mus musculus; assay: Anticonvulsant activity in Swiss mouse assessed as protection against seizures at 300 mg/kg, ip dosed 0.25 hrs before initiation of maximal electroconvulsions by maximal electroshock test; format: functional; procedure, shortened: as §1
[31] = tested on: Mus musculus; assay: Anticonvulsant activity in Swiss mouse assessed as protection against seizures at 100 mg/kg, ip dosed 0.25 hrs before pentylenetetrazole challenge by subcutaneous pentylenetetrazole seizure test; format: functional; procedure, shortened: as §1
[32] = tested on: Mus musculus; assay: Anticonvulsant activity in Swiss mouse model of 6 Hz psychomotor seizure mode assessed as protection against seizures at 100 mg/kg, ip dosed 0.5 hrs before 6 Hz electrical stimulation by 6 Hz test; format: functional; procedure, shortened: as §1
[33] = tested on: Mus musculus; assay: Protective index, ratio of neurotoxic TD50 in Swiss mouse by Chimney test to anticonvulsant ED50 in Swiss mouse measured at 0.25 hrs of time to peak effect by subcutaneous pentylenetetrazole seizure test; format: functional; procedure, shortened: as §3
[34] = organism: Rattus norvegicus; assay: Inhibition of [3H]BTX binding to sodium channel site 2 in rat cerebral cortex synaptosomes at 500 uM incubated for 60 mins by scintillation counting based radioligand displacement assay; format: subcellular; procedure, shortened: as §2
[35] = tested on: Mus musculus; assay: Anticonvulsant activity in Swiss mouse assessed as protection against seizures at 100 mg/kg, ip dosed 1 hr before initiation of maximal electroconvulsions by maximal electroshock test; format: functional; procedure, shortened: as §1
[36] = tested on: Mus musculus; assay: Protective index, ratio of neurotoxic TD50 in Swiss mouse by Chimney test to anticonvulsant ED50 in Swiss mouse measured at 0.5 hrs of time to peak effect by subcutaneous pentylenetetrazole seizure test; format: functional; procedure, shortened: as §3
[37] = tested on: Mus musculus; assay: Anticonvulsant activity in Swiss mouse assessed as protection against seizures at 100 mg/kg, ip dosed 2 hrs before pentylenetetrazole challenge by subcutaneous pentylenetetrazole seizure test; format: functional; procedure, shortened: as §1
[38] = tested on: Mus musculus; assay: Anticonvulsant activity in Swiss mouse assessed as protection against seizures at 100 mg/kg, ip dosed 0.5 hrs before pentylenetetrazole challenge by subcutaneous pentylenetetrazole seizure test; format: functional; procedure, shortened: as §1
[39] = organism: Rattus norvegicus; assay: Inhibition of [125I]omega-conotoxin GVIA binding to N-type calcium channel in rat cerebral cortex synaptosomes at 200 uM incubated for 30 mins by scintillation counting based radioligand displacement assay; format: subcellular
[40] = organism: Rattus norvegicus; assay: Inhibition of [125I]omega-conotoxin GVIA binding to N-type calcium channel in rat cerebral cortex synaptosomes at 100 uM incubated for 30 mins by scintillation counting based radioligand displacement assay; format: subcellular

SMILES | Activity [1] | inhibition [2] | Ratio TD50/ED50 [3] | Activity [4] | inhibition [5] | ED50 [6] | ED50 [7] | Activity [8] | inhibition [9] | Ratio TD50/ED50 [10] | Activity [11] | Activity [12] | Activity [13] | TD50 at 0.25 h [14] | Activity [15] | ED50 [16] | ED50 [17] | Activity [18] | Activity [19] | Ratio TD50/ED50 [20] | other results
CCC(C(=O)N1CCN(c2cccc(C(F)(F)F)c2)CC1)N1C(=O)CCC1=O (racemic) | 0% | 8.8% | 1.88 | 25% | 8.4% | 91.7 mg/kg | 19.9 mg/kg | 75% | 9.5% | 3.38 | 100% | 75% | 50% | 199 mg/kg | 100% | 78.6 mg/kg | 58.9 mg/kg | 50% | 75% | 4.08 | ED50 [21]: 83.2 mg/kg; Activity [22]: 75%; TD50 at 0.5 h [23]: 173 mg/kg; Activity [24]: 100%; ED50 [25]: 42.3 mg/kg; Activity [26]: 50%; Activity [27]: 75%; Activity [28]: 50%; Ratio TD50/ED50 [29]: 10; Activity [30]: 75%; Activity [31]: 50%; Activity [32]: 100%; Ratio TD50/ED50 [33]: 2.39; inhibition [34]: 69.5%; Activity [35]: 0%; Ratio TD50/ED50 [36]: 2.19; Activity [37]: 25%; Activity [38]: 75%
COCC(C(=O)N1CCN(c2cccc(C(F)(F)F)c2)CC1)N1C(=O)CCC1=O (racemic) | 0% | 38.7% | 2.32 | 50% | 5.7% | 85.1 mg/kg | 57.6 mg/kg | 75% | 14.6% | 3.49 | 100% | 75% | 25% | 203 mg/kg | 100% | > 120 mg/kg | 58.1 mg/kg | 75% | 75% | 2.64 | inhibition [39]: 3.2%; ED50 [21]: > 120 mg/kg; Activity [22]: 100%; TD50 at 0.5 h [23]: 197 mg/kg; inhibition [40]: inactive; Activity [24]: 100%; ED50 [25]: > 120 mg/kg; Activity [26]: 100%; Activity [27]: 100%; Activity [28]: 50%; Ratio TD50/ED50 [29]: 3.52; Activity [30]: 25%; Activity [31]: 50%; Activity [32]: 100%; inhibition [34]: 77.6%; Activity [35]: 50%; Activity [37]: 50%; Activity [38]: 50%
